In PMC10975593 (ACS Omega, 2024):
Read-outs that look alike come from different tables or passages of the source.

Assays:
DU-145 = test: NCI 60-cell line screen; format: cell-based, human; settings: for TGI: DU-145, prostate cancer; for GI50 / IC50 / CC50: Homo sapiens; for GI50 / IC50: DU-145; for CC50: DU-145, read-out: LC50
[1] = tested on: MCF-7 and A549 cancer cell lines; test: MTT assay, range over both cell lines; format: cell-based; settings: read-out: IC50 values, range
How it was run: (§1)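 A549 in DMEM and MCF-7 in RPMI, each with 10% heat-inactivated FBS, 1% penicillin/streptomycin and 2 mmol/L glutamine at 37 °C, 5% CO2. Seeded at 2000 (A549) or 10,000 (MCF-7) cells/well and attached 24 h. Then 72 h with test compound at varying concentrations. MTT (5 mg/mL stock) added for 4 h at 37 °C, formazan dissolved in DMSO, absorbance read at 450/540 nm. Triplicates in three separate experiments.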

HCT-15 = test: NCI 60-cell line screen; format: cell-based, human; settings: for TGI: HCT-15, colon cancer; for GI50 / IC50 / CC50: Homo sapiens; for GI50 / IC50: HCT-15; for CC50: HCT-15, read-out: LC50
T-47D = test: NCI 60-cell line screen; format: cell-based, human; settings: for GI50 / IC50 / CC50: Homo sapiens, T47D; for CC50: read-out: LC50; for TGI: T-47D, breast cancer
How it was run: (§2)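 Test compounds were submitted to the National Cancer Institute and run under NCI's standard 60-cell-line protocols. Read-outs were taken from percent-growth versus log-concentration curves.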

Fibro cell line = test: % inhibition on normal cell line; format: cell-based; settings: for inhibition at 10 µM: read-out: %inhibition at 10 μM; for inhibition at 100 µM: read-out: %inhibition at 100 μM
SF-295 = test: NCI 60-cell line screen; format: cell-based, human; settings: for GI50 / IC50 / CC50: Homo sapiens; for GI50 / IC50: SF-295; for CC50: SF-295, read-out: LC50; for TGI: SF-295, CNS cancer
How it was run: as §2

BT-549 = test: NCI 60-cell line screen; format: cell-based, human; settings: for TGI: BT-549, breast cancer; for GI50 / IC50 / CC50: Homo sapiens; for GI50 / IC50: BT-549; for CC50: BT-549, read-out: LC50
NCI 60 cell line panel = test: NCI 60-cell line inhibition, range over panel; format: cell-based; settings: Homo sapiens; for GI50: read-out: GI50, range over cell lines; for IC50: read-out: IC50, range over cell lines
OVCAR-4 = test: NCI 60-cell line screen; format: cell-based, human; settings: for GI50 / IC50 / CC50: Homo sapiens; for GI50 / IC50: OVCAR-4; for CC50: OVCAR-4, read-out: LC50; for TGI: OVCAR-4, ovarian cancer
786-0 = test: NCI 60-cell line screen; format: cell-based, human; settings: for TGI: 786-0, renal cancer; for GI50 / IC50 / CC50: Homo sapiens; for GI50 / IC50: 786-0; for CC50: 786-0, read-out: LC50
HOP-92 = test: NCI 60-cell line screen; format: cell-based, human; settings: for TGI: HOP-92, non-small cell lung cancer; for GI50 / IC50 / CC50: Homo sapiens; for GI50 / IC50: HOP-92; for CC50: HOP-92, read-out: LC50
UACC-257 = test: NCI 60-cell line screen; format: cell-based, human; settings: for GI50 / IC50 / CC50: Homo sapiens; for GI50 / IC50: UACC-257; for CC50: UACC-257, read-out: LC50; for TGI: UACC-257, melanoma
How it was run: as §2

IGROV1 = test: NCI 60-cell line screen; format: cell-based, human; settings: for GI50 / IC50 / CC50: Homo sapiens; for GI50 / IC50: IGROV-1; for CC50: IGROV-1, read-out: LC50; for TGI: IGROV1, ovarian cancer
MALME-3M = test: NCI 60-cell line screen; format: cell-based, human; settings: for GI50 / IC50 / CC50: Homo sapiens, Malme-3M; for CC50: read-out: LC50; for TGI: MALME-3M, melanoma
OVCAR-5 = test: NCI 60-cell line screen; format: cell-based, human; settings: for GI50 / IC50 / CC50: Homo sapiens; for GI50 / IC50: OVCAR-5; for CC50: OVCAR-5, read-out: LC50; for TGI: OVCAR-5, ovarian cancer
How it was run: as §2

U251 = test: NCI 60-cell line screen; format: cell-based, human; settings: for GI50 / IC50 / CC50: Homo sapiens; for GI50 / IC50: U-251; for CC50: U-251, read-out: LC50; for TGI: U251, CNS cancer
How it was run: as §2

[2] = target: PIK3CD/PIK3R1 (p110 δ/p85 α) (Homo sapiens, UniProt O00329); test: Kinase selectivity for OMS14; format: biochemical
PIK3CD/PIK3R1 (p110 δ/p85 α), sequence (O00329 whole entry): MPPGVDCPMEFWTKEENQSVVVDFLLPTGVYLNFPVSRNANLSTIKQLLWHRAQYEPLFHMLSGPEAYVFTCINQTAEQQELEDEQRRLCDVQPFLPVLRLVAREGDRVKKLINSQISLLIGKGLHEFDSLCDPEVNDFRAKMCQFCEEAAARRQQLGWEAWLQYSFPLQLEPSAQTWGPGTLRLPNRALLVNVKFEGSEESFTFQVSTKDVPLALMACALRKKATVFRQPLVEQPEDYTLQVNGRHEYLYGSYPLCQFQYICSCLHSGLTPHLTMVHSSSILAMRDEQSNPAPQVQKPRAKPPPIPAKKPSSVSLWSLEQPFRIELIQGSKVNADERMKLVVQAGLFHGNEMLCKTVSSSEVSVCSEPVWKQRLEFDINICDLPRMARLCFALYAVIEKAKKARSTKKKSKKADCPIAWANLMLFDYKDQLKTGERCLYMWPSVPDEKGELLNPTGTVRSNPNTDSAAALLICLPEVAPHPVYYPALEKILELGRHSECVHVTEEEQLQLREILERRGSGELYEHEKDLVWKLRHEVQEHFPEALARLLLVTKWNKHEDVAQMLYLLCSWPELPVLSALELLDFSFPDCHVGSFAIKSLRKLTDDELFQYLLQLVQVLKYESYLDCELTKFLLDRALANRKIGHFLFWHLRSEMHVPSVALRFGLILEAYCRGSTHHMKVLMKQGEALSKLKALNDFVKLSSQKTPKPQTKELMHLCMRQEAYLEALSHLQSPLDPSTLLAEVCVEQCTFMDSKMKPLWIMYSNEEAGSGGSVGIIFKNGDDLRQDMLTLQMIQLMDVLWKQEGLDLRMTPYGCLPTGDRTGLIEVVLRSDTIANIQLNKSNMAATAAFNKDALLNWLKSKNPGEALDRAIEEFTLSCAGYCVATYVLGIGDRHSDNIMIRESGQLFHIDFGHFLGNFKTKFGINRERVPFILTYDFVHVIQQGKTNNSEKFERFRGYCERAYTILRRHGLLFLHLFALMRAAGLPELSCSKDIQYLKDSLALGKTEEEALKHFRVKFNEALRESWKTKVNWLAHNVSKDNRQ
PIK3CD/PIK3R1 (p110 δ/p85 α), sequence (P27986 whole entry partner): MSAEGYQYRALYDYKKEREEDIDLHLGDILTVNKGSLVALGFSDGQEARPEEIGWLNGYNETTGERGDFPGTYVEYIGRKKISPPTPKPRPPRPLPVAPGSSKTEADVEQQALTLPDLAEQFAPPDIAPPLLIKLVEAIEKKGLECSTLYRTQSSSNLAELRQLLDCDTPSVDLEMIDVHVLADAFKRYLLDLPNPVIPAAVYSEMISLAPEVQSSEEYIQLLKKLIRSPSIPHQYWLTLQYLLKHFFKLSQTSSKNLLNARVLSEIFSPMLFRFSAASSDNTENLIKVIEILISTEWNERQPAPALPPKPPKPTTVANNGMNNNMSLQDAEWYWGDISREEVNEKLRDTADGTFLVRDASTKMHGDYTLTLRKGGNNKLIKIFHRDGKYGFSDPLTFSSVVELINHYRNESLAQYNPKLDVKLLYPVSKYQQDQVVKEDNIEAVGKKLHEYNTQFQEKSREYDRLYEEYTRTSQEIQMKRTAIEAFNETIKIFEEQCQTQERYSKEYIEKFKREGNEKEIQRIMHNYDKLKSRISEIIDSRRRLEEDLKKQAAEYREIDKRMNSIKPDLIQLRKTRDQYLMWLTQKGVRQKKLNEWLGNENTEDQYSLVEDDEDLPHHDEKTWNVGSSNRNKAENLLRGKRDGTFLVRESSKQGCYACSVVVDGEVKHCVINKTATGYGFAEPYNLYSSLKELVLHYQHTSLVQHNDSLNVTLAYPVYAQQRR

MCF-7 cancer cell line = test: MTT assay; format: cell-based; settings: Homo sapiens, MCF7, 72 h
How it was run: as §1

[3] = target: PIK3CA E542 K/PIK3R1 (p110 α E542 K/p85 α) (Homo sapiens, UniProt P42336, E542K); test: Kinase selectivity for OMS14; format: biochemical
PIK3CA E542 K/PIK3R1 (p110 α E542 K/p85 α), sequence (P42336 whole entry E542K): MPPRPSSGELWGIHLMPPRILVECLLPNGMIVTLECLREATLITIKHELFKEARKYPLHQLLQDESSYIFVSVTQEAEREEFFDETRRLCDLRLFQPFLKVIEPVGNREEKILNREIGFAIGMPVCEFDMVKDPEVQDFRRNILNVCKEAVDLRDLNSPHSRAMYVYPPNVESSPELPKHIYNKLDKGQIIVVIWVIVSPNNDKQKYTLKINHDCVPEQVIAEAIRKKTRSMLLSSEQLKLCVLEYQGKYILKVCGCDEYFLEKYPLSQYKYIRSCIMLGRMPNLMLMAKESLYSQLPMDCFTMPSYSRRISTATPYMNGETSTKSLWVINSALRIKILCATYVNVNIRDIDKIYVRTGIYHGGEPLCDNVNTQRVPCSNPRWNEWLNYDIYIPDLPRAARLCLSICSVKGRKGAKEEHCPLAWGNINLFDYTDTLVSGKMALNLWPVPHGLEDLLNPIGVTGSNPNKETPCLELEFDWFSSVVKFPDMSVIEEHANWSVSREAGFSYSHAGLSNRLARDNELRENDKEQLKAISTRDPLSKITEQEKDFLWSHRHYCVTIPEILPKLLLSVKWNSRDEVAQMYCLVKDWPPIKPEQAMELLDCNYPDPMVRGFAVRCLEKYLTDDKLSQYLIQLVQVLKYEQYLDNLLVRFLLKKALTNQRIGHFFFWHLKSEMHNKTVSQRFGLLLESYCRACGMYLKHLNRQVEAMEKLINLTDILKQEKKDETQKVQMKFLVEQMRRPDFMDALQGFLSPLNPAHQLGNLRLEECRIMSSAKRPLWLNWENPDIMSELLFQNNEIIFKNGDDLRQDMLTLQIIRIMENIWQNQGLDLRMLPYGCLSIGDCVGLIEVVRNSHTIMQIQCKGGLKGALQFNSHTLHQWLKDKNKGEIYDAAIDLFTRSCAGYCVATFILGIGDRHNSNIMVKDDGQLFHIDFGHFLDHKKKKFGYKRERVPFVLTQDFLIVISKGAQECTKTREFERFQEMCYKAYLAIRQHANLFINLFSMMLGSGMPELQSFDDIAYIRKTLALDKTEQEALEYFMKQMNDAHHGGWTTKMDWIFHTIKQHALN
PIK3CA E542 K/PIK3R1 (p110 α E542 K/p85 α), sequence (P27986 whole entry partner): as the sequence (P27986 whole entry partner) above

CDK1/cyclin B = CDK1/cyclin B (Homo sapiens, UniProt P06493); test: Kinase selectivity for OMS14; format: biochemical
CDK1/cyclin B, sequence (P06493 whole entry): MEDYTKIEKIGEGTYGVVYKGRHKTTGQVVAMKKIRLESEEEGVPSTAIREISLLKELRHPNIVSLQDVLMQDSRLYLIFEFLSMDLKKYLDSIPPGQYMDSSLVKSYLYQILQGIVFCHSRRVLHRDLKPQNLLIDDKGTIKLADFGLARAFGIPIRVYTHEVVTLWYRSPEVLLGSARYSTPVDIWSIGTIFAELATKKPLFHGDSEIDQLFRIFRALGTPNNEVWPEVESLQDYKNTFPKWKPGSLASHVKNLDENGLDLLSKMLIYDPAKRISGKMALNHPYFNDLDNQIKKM
CDK1/cyclin B, sequence (P14635 whole entry, further chain): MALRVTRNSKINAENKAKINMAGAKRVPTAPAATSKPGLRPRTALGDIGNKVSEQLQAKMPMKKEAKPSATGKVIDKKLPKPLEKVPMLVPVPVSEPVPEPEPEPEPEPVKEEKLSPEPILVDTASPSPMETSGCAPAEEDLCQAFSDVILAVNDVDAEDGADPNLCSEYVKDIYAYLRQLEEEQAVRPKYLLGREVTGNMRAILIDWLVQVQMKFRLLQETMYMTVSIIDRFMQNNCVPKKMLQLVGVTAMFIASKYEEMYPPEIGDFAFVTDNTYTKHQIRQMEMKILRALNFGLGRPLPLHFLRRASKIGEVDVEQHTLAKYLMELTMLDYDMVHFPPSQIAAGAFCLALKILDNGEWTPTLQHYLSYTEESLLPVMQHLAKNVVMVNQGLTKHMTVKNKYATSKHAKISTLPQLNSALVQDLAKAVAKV

PDK1 Direct = target: T1, PDK1 Direct (Homo sapiens, UniProt O15530); test: Kinase selectivity for OMS14; format: biochemical
T1 sequence (O15530 1-556): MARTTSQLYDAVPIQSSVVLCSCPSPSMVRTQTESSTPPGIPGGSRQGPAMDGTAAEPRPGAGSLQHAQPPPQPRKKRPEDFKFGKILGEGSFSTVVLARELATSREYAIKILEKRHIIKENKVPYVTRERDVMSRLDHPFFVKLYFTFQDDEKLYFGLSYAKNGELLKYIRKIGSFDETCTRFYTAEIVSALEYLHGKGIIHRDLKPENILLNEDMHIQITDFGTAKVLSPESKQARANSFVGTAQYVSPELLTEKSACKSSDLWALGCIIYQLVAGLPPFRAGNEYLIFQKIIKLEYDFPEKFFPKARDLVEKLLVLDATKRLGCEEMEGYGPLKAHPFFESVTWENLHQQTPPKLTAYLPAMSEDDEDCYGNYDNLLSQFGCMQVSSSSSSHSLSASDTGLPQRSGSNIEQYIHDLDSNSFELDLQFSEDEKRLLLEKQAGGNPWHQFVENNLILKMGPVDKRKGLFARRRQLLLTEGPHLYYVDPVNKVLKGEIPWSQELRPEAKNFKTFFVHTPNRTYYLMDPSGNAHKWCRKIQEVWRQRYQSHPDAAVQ

[4] = read-out: % of inhibition (mean)
[5] = read-out: % of inhibition, point 1
[6] = read-out: % of inhibition, point 2

`O=C(CNc1ccc([N+](=O)[O-])cc1)Nc1nc2ccccc2s1` [OMS5, N-(1,3-benzothiazol-2-yl)-2-(4-nitroanilino)acetamide] was tested, and the TGI (DU-145) was 12 µM, the GI50 (DU-145) was 0.8 µM and the IC50 (DU-145) was 1.8 µM. It also gave a CC50 (DU-145) of 52.5 µM, an IC50 [1] of 22.1 to 61 µM and a TGI (HCT-15) of 3.7 µM. It also gave a GI50 (HCT-15) of 0.5 µM, an IC50 (HCT-15) of 0.7 µM and a CC50 (HCT-15) of 28.8 µM. For the same compound, the GI50 (T-47D) was 1 µM, the IC50 (T-47D) was 4.6 µM and the CC50 (T-47D) was 74.1 µM. For the same compound, the TGI (T-47D) was 4.6 µM, the inhibition at 10 µM (Fibro cell line) was 57.9% and the inhibition at 100 µM (Fibro cell line) was 67.1%. It also gave a GI50 (SF-295) of 0.7 µM, an IC50 (SF-295) of 1.4 µM and a CC50 (SF-295) of 24 µM. The TGI (SF-295) was 4.4 µM, the TGI (BT-549) was 6.5 µM and the GI50 (BT-549) was 2 µM. For the same compound, the IC50 (BT-549) was 5.4 µM, the CC50 (BT-549) was 27.5 µM and the GI50 (NCI 60 cell line panel) was 0.36 to 2.3 µM. It also gave an IC50 (NCI 60 cell line panel) of 0.44 to 12 µM, a GI50 (OVCAR-4) of 1 µM and an IC50 (OVCAR-4) of 3 µM. For the same compound, the CC50 (OVCAR-4) was 40.7 µM, the TGI (OVCAR-4) was 5.1 µM and the TGI (786-0) was 12 µM. The GI50 (786-0) was 0.5 µM, the IC50 (786-0) was 0.9 µM and the CC50 (786-0) was 43.7 µM. The TGI (HOP-92) was 10 µM, the GI50 (HOP-92) was 2.3 µM and the IC50 (HOP-92) was 12 µM. It also gave a CC50 (HOP-92) of 63.1 µM, a GI50 (UACC-257) of 1.3 µM and an IC50 (UACC-257) of 2.5 µM. It also gave a CC50 (UACC-257) of 6.3 µM, a TGI (UACC-257) of 2.8 µM and a GI50 (IGROV1) of 0.8 µM. The IC50 (IGROV1) was 1.8 µM, the CC50 (IGROV1) was > 100 µM and the TGI (IGROV1) was 12 µM. For the same compound, the GI50 (MALME-3M) was 1.1 µM, the IC50 (MALME-3M) was 2.1 µM and the CC50 (MALME-3M) was 5 µM. For the same compound, the TGI (MALME-3M) was 2.3 µM, the GI50 (OVCAR-5) was 1 µM and the IC50 (OVCAR-5) was 2.5 µM. The CC50 (OVCAR-5) was 46.8 µM, the TGI (OVCAR-5) was 5.4 µM and the GI50 (U251) was 0.9 µM. The IC50 (U251) was 1.7 µM, the CC50 (U251) was 41.7 µM and the TGI (U251) was 12 µM.

`O=C(CN1CCN(CC(=O)Nc2nc3ccccc3s2)CC1)Nc1ccc([N+](=O)[O-])cc1` [OMS14, N-(benzo[d]thiazol-2-yl)-2-(4-(2-((4-nitrophenyl)amino)-2-oxoethyl)piperazin-1-yl)acetamide] gave a TGI (DU-145) of 7.9 µM, a GI50 (DU-145) of 2.2 µM and an IC50 (DU-145) of 3.5 µM. It also gave a CC50 (DU-145) of 38.9 µM, an IC50 [1] of 22.1 to 61 µM and a TGI (HCT-15) of 3.7 µM. It also gave a GI50 (HCT-15) of 1.7 µM, an IC50 (HCT-15) of 2.8 µM and a CC50 (HCT-15) of 7.9 µM. The GI50 (T-47D) was 2.2 µM, the IC50 (T-47D) was 5.6 µM and the CC50 (T-47D) was > 100 µM. It also gave a TGI (T-47D) of 5.8 µM, an inhibition at 10 µM (Fibro cell line) of 49.4% and an inhibition at 100 µM (Fibro cell line) of 70.5%. It also gave a GI50 (SF-295) of 2.2 µM, an IC50 (SF-295) of 3.7 µM and a CC50 (SF-295) of 28.8 µM. The TGI (SF-295) was 7.1 µM, the TGI (BT-549) was 9.8 µM and the GI50 (BT-549) was 3 µM. The IC50 (BT-549) was 7.8 µM, the CC50 (BT-549) was 36.3 µM and the GI50 (NCI 60 cell line panel) was 0.66 to 3.02 µM. The IC50 (NCI 60 cell line panel) was 0.81 to 9.1 µM, the GI50 (OVCAR-4) was 2.4 µM and the IC50 (OVCAR-4) was 5.2 µM. It also gave a CC50 (OVCAR-4) of 75.9 µM, a TGI (OVCAR-4) of 8.3 µM and a TGI (786-0) of 11.5 µM. The GI50 (786-0) was 2.1 µM, the IC50 (786-0) was 3.3 µM and the CC50 (786-0) was 43.7 µM. For the same compound, the TGI (HOP-92) was 8.3 µM, the GI50 (HOP-92) was 2.3 µM and the IC50 (HOP-92) was 9.1 µM. It also gave a CC50 (HOP-92) of 89.1 µM, a GI50 (UACC-257) of 2.1 µM and an IC50 (UACC-257) of 4.2 µM. The CC50 (UACC-257) was 11.7 µM, the TGI (UACC-257) was 4.7 µM and the GI50 (IGROV1) was 1.9 µM. It also gave an IC50 (IGROV1) of 3.3 µM, a CC50 (IGROV1) of 47.9 µM and a TGI (IGROV1) of 4.6 µM. It also gave an inhibition at 100 µM [2, 4] of 65%, an inhibition at 100 µM [2, 5] of 66% and an inhibition at 100 µM [2, 6] of 64%. It also gave a GI50 (MALME-3M) of 3 µM, an IC50 (MALME-3M) of 6.6 µM and a CC50 (MALME-3M) of 35.5 µM. The TGI (MALME-3M) was 9.3 µM, the GI50 (OVCAR-5) was 1.5 µM and the IC50 (OVCAR-5) was 3.2 µM. For the same compound, the CC50 (OVCAR-5) was 57.5 µM, the TGI (OVCAR-5) was 4.8 µM and the IC50 (MCF-7 cancer cell line) was 22.1 µM. It also gave a GI50 (U251) of 2.6 µM, an IC50 (U251) of 3.5 µM and a CC50 (U251) of 50.1 µM. The TGI (U251) was 11.0 µM, the inhibition at 100 µM [3, 4] was 34% and the inhibition at 100 µM [3, 5] was 33%. For the same compound, the inhibition at 100 µM [3, 6] was 36%, the inhibition at 100 µM (CDK1/cyclin B; [4]) was 24% and the inhibition at 100 µM (CDK1/cyclin B; [5]) was 23%. For the same compound, the inhibition at 100 µM (CDK1/cyclin B; [6]) was 25%, the inhibition at 100 µM (PDK1 Direct; [4]) was -7% and the inhibition at 100 µM (PDK1 Direct; [5]) was -6%. The inhibition at 100 µM (PDK1 Direct; [6]) was -8%.
